CAL PDZ FP-1: inhibitors of human CAL PDZ peptide binding; Q9HD26; purified CAL PDZ, TMR-peptide fluorescence polarization, 1 h; inhibition, % at 20 µM; actives 0.02% (n = 330,000); AID 504414;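 active = highest replicate inhibition of at least 40%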;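 note: plate controls were DMSO neutral control wells for no effect and unlabeled competitor peptide control wells for full effect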
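Material: tagged CAL PDZ protein CerCALP, purified; buffer or medium: sodium phosphate/NaCl buffer pH 7.4 with TCEP, IgG, Thesit; also added: fluorescent TMR peptide probe; schedule: 1 h incubation at room temperature before polarization reading; technique: fluorescence polarization from S- and P-plane intensities, G-factor corrected; control set: unlabelled peptide and DMSO controls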
CAL PDZ FP-2: CAL PDZ (human) peptide binding inhibition; inhibition, % at 24.9 µM; Q9HD26; purified CAL PDZ, TMR-peptide fluorescence polarization, 1 h; AID 602252; actives 0.92% (n = 300,000);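 active = mean inhibition of at least 30% with at least half of replicates also reaching 30%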;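 note: 0% = DMSO neutral control and 100% = excess unlabeled competitor peptide PRC23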
LANA DNA inh: inhibitors of KSHV LANA C-terminal domain DNA binding; MBP-C-LANA/FAM-LBS DNA binding, fluorescence polarization; inhibition, % at 9 µM; actives 0.078% (n = 340,000); AID 504423;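 active = highest replicate inhibition at or above 60% at 9 µM, even if other replicates fall short; inactive = all replicates below 60% inhibition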;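 note: 0% = neutral control wells and 100% = 4 µM acridine orange control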
Keap1 Nrf2 FP: inhibitors of human Keap1-Nrf2 protein-protein interaction; Q14145; Keap1 Kelch-Nrf2 peptide fluorescence polarization, 1536-well; inhibition, % at 9.4 µM; actives 0.15% (n = 340,000); in the data active = inhibition above about 12%;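 note: human Keap1 Kelch domain with fluorescein labeled Nrf2 9mer peptide probe; 0% = neutral control wells and 100% = peptide positive control; higher means more block of Keap1 binding to Nrf2 peptide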
miR122 inh: inhibitors of miR-122 in Huh7 cells. Huh7 miR-122 Renilla luciferase sensor, 48 h; neutral wells = 0, positive control = 100. activation (reporter increase), % at 12.5 µM. actives 0.3% (n = 340,000);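 active = mean replicate activation score at least 90 and every replicate individually at or above 90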;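 note: higher luciferase means less miR-122 activity so hits act as miR-122 inhibitors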
The depositor's hits bear a star; [ ] = another dose, or the depositor's remark. Sampled rows, rich in hits. Any-hit rate of the full collection: about 1.1%.

Results for C[C@@H]1CCCCO[C@H](CN(C)C(=O)Nc2ccccc2)[C@H](C)CN([C@@H](C)CO)C(=O)c2cc(NC(=O)Nc3cccc4ccccc34)ccc2O1 ?
miR122 inh: -8.2[16.7 µM]

What do the screens show for `Cc1cnc(NC(=O)CN2CCN(c3ccccn3)CC2)s1`?
CAL PDZ FP-1: -2.1; CAL PDZ FP-2: -1.0; LANA DNA inh: 0.5; Keap1 Nrf2 FP: 2.9; miR122 inh: 176.8*

What do the screens show for `COc1ccc(NC(=O)Nc2cccc3c2O[C@H](CN(C)C)[C@@H](C)CN([C@@H](C)CO)C3=O)cc1`?
miR122 inh: 3.8[16.7 µM]

What do the screens show for `CC(C)(C)c1ccc(S(=O)(=O)Nc2ccc(C(=O)N3CCCC3)cc2)cc1`?
CAL PDZ FP-1: -2.0; CAL PDZ FP-2: -1.4; LANA DNA inh: -1.4; Keap1 Nrf2 FP: 1.7

How did Cc1ccccc1C(=O)c1ccccc1C(=O)c1ccccc1 do in these assays?
CAL PDZ FP-1: 0.2; CAL PDZ FP-2: 86.0*; LANA DNA inh: -0.2; Keap1 Nrf2 FP: 1.6; miR122 inh: 5.1

How did NC(=O)c1ccc(NC(=O)COC(=O)C2CCN(S(=O)(=O)c3cccs3)CC2)cc1 do in these assays?
CAL PDZ FP-1: -0.2; CAL PDZ FP-2: 129.6*; LANA DNA inh: 0.9; Keap1 Nrf2 FP: -4.5; miR122 inh: -11.6

How did Cn1nnnc1SCC(=O)Nc1ccc(Oc2ccccc2)cc1 do in these assays?
CAL PDZ FP-1: -4.1; CAL PDZ FP-2: -5.1; LANA DNA inh: 1.2; Keap1 Nrf2 FP: 2.8; miR122 inh: -24.1

What do the screens show for `O=S(=O)(c1ccccc1F)N1CC[C@H]2[C@H](CO)Nc3ccc(-c4ccccc4)cc3[C@H]21`?
miR122 inh: 27.8[16.7 µM]

Results for CCCN(CC(=O)Nc1ccccc1OC)C(=O)CSC(=S)N1CCCC1 ?
CAL PDZ FP-1: -0.2; CAL PDZ FP-2: 60.2*; LANA DNA inh: -1.6; Keap1 Nrf2 FP: 2.1; miR122 inh: -0.9

How did C[C@@H]1CN([C@@H](C)CO)C(=O)c2cc(NC(=O)C3CC3)ccc2O[C@H]1CN(C)Cc1ccncc1 do in these assays?
miR122 inh: -4.3[16.7 µM]

What do the screens show for `COc1ccc(CNC(=O)C2CCCN2S(=O)(=O)c2ccc(Cl)cc2)cc1` (configuration not stated)?
CAL PDZ FP-1: -2.0; CAL PDZ FP-2: -2.5; LANA DNA inh: -1.6; Keap1 Nrf2 FP: 1.1

What do the screens show for `COc1ccc(F)cc1S(=O)(=O)NC1CCCCCC1`?
CAL PDZ FP-1: -1.7; CAL PDZ FP-2: 1.1; LANA DNA inh: 1.0; Keap1 Nrf2 FP: -3.6; miR122 inh: 104.7*

How did COc1cc(S(=O)(=O)NC2CC(C)(C)NC(C)(C)C2)c(OC)cc1Cl do in these assays?
CAL PDZ FP-1: 0.2; CAL PDZ FP-2: -0.1; LANA DNA inh: 1.2; Keap1 Nrf2 FP: 3.6; miR122 inh: 2.0

What do the screens show for `Cc1cc(Br)ccc1NC(=O)CN1CCN(c2ccccn2)CC1`?
CAL PDZ FP-2: 74.7*; LANA DNA inh: -0.6; Keap1 Nrf2 FP: 0.7; miR122 inh: -8.2

What do the screens show for `O=c1cc2c(=O)oc3cc(O)c(O)oc3c2c(O)c1O`?
CAL PDZ FP-2: -3.3; LANA DNA inh: 112.2*; Keap1 Nrf2 FP: -3.4

What do the screens show for `COc1ccc(NS(=O)(=O)c2cccc(C(=O)O)c2)cc1S(=O)(=O)N1CCOCC1`?
CAL PDZ FP-1: -0.3; LANA DNA inh: -0.7; Keap1 Nrf2 FP: 2.1; miR122 inh: 6.2

Results for CN1C(=O)c2cc(NC(=O)C3CCCC3)ccc2OC[C@H]2O[C@H](CC(=O)NCC3CC3)CC[C@@H]21 ?
miR122 inh: -2.3[16.7 µM]

Results for O=C1NC2=C(C(=O)CCC2)C(c2ccccc2Cl)N1 (configuration not stated) ?
CAL PDZ FP-1: -2.9; CAL PDZ FP-2: -1.2; LANA DNA inh: -0.4; Keap1 Nrf2 FP: 1.3

Results for O=C(COc1ccccc1C(=O)Nc1ccccc1)NCCc1ccccc1 ?
CAL PDZ FP-1: -0.4; LANA DNA inh: -0.1; Keap1 Nrf2 FP: 6.0

What do the screens show for `CN(C)S(=O)(=O)c1ccc(NC(=O)C2CC(=O)N(Cc3ccccc3)C2)cc1` (configuration not stated)?
CAL PDZ FP-1: -2.5; CAL PDZ FP-2: -1.9; LANA DNA inh: -2.3; Keap1 Nrf2 FP: -2.8

Results for COc1ccc(C(CNC(=O)COc2c(C)cc(C)cc2C)N2CCOCC2)cc1 (configuration not stated) ?
CAL PDZ FP-1: -0.4; CAL PDZ FP-2: 67.7*; LANA DNA inh: 1.5; Keap1 Nrf2 FP: -0.4

Assay outcomes (PubChem)
